Data from publication PMC5954213 (Molecular pharmaceutics, 2018).
“Also recorded” adds a separate entry of the source.

What was measured:
[1] = test system: ova s/c BALB/c mice; assay: Airway hyperresponsiveness; type: in vivo, mouse
[2] = In vitro microsomal stability, human; type: in vitro ADME
[3] = test system: ova s/c mice; assay: Mucin volume density in lung sections; type: in vivo, mouse
[4] = test system: α1-3,5β3γ2 GABAARs; type: cell-based; conditions: 0.1 μM or 1 μM, current evoked by GABA
Outline: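 Cells were transiently transfected with the indicated α subunit plus β3 and γ2L. Mean enhancement of the GABA-evoked current by 0.1 or 1 μM test compound was measured by patch clamp, n = 5, mean ± SEM.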

[5] = test system: peripheral GABAAR; assay: NIMH Psychoactive Drug Screening Program; type: binding; conditions: 10 μM
[6] = Pharmacokinetic profile in mouse blood, lungs and brain; type: in vivo
Outline: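 Mice received a single oral gavage of 25 mg/kg test compound, suspended by grinding with PEG and then adding 2% HPMC (final vehicle 2% HPMC, 2.5% PEG). Blood, lung and brain were sampled over time and analysed by LC-MS/MS. Tmax, Cmax, AUC and elimination rate constant were calculated from the concentration-time profiles.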

[7] = Mouse plasma protein binding; type: in vitro ADME
[8] = test system: ova s/c mice; assay: Cytokine expression in lung homogenate; type: in vivo, mouse; conditions: 100 mg/kg p.o. twice daily 5 days
Outline: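 Male Balb/c mice were ova/alum-sensitized i.p. on days 0, 7 and 14, then challenged i.n. with ova for 5 days. During challenge they received test compound 100 mg/kg or vehicle (2% HPMC, 2.5% PEG) by oral gavage b.i.d. for 5 days. Snap-frozen whole lung was homogenized in T-PER with protease inhibitors and spun 10,000 rpm for 5 min. Supernatant went to a Th1/Th2/Th17 cytometric bead array on flow cytometry. n = 10/group, one-way ANOVA versus vehicle.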

[9] = test system: ova s/c mice; assay: EdU staining of lung sections; type: in vivo, mouse; conditions: 100 mg/kg; compared to vehicle-treated ova s/c mice
Outline: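 Ova s/c mice were dosed orally with test compound 100 mg/kg b.i.d. for 5 days or with vehicle. They received EdU 100 mg/kg i.p. once and were euthanized 4 h later. Lungs were formalin-fixed and paraffin-embedded, and 6 μm sections were permeabilized with 0.5% Triton X-100 for 20 min. EdU was click-labelled with Alexa Fluor 488 azide for 30 min in the dark, with Hoechst 33342 counterstain. Sections were read by fluorescence microscopy.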

[10] = In vitro microsomal stability, mouse; type: in vitro ADME
[11] = test system: ova s/c BALB/c mice; assay: Quantification of airway inflammatory cells in BALF by flow cytometry; type: in vivo, mouse
[12] = test system: guinea pig airway smooth muscle contracted with 1 μM substance P; assay: Relaxation of substance P-contracted guinea pig tracheal rings
[13] = test system: mice; assay: Sensorimotor coordination study using a rotarod apparatus; type: in vivo, mouse; conditions: 100 mg/kg oral; 15 rpm, 3 minutes, three time points
Outline: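 Mice were dosed orally with 100 mg/kg test compound or vehicle (2% HPMC, 2.5% PEG), n = 9. They were tested on a rotarod at 15 rpm for up to 3 min at three time points, and time balanced was recorded. The control was diazepam 5 mg/kg i.p. in 5% DMSO/35% propylene glycol/60% PBS.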

[14] = test system: CD4+ T lymphocytes isolated from ova s/c mice; assay: Automated patch clamp with CD4+ T lymphocytes in the presence of 600 nM GABA; type: cell-based, mouse
Outline: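 Splenic CD4+ T cells from ova s/c BALB/c mice were magnetically enriched after RBC lysis, then suspended at 5x10^6 cells/ml in extracellular solution (pH 7.4) with CsCl-based intracellular solution (pH 7.2). Automated whole-cell patch clamp was held at −80 mV. Test compound (final DMSO 0.1%) was applied for 3 s with 600 nM GABA, which was set as 100%. Eight independent runs, n = 12. EC50 and top came from a sigmoidal fit.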

Structure (SMILES): C[C@H]1N=C(c2ccccc2F)c2cc(Br)ccc2-n2cnc(C(=O)O)c21 [MIDD0301]
- effect on AHR (sRaw) ([1]; 20 mg/kg p.o. b.i.d. 5 days, 12.5 mg/ml methacholine): downward trend; also recorded: did not reduce AHR significantly
- effect on AHR (sRaw) ([1]; 50 mg/kg p.o. b.i.d. 5 days, 12.5 mg/ml methacholine): sufficient to overcome induced AHR
- effect on AHR (sRaw) ([1]; 100 mg/kg p.o. b.i.d. 5 days, 12.5 mg/ml nebulized methacholine): significantly reduced AHR
- microsomal stability t1/2 [2]: 25.77 h
- mucous production in the airways (mucin volume density) ([3]; 20 mg/kg b.i.d. 5 days): did not produce a significant change
- mucous production in the airways (mucin volume density) ([3]; 50 mg/kg b.i.d. 5 days): did not produce a significant change
- mucous production in the airways (mucin volume density) ([3]; 100 mg/kg b.i.d. 5 days): did not produce a significant change
- activation of GABAARs among alpha subtypes tested [4]: activating GABAARs strongly
- binding [5]: no significant binding
- blood brain barrier penetration ([6]; 25 mg/kg single oral): Poor
- Tmax ([6]; blood and lung, 25 mg/kg single oral): ≤ 0.667 h
- AUC ([6]; blood, 25 mg/kg single oral): 2087.1 µg·min/g
- Cmax ([6]; blood, 25 mg/kg single oral): 8.24 µg/g
- half-life ([6]; blood, 25 mg/kg single oral): 13.9 h
- rate of elimination ([6]; blood, 25 mg/kg single oral): 0.001 min⁻¹
- AUC ([6]; brain, 25 mg/kg single oral): 107.7 µg·min/g
- elimination rate compared with blood ([6]; lung tissue, 25 mg/kg single oral): somewhat faster
- AUC ([6]; lung, 25 mg/kg single oral): 1390.5 µg·min/g
- Cmax ([6]; lungs, 25 mg/kg single oral): 4.39 µg/g
- half-life ([6]; pharmacokinetic studies, as stated in abstract): ~14 h
- plasma protein binding [7]: 88%
- IFN-γ concentration in lung homogenates [8]: not altered significantly
- IL-2 concentration in lung homogenates [8]: not altered significantly
- IL-6 concentration in lung homogenates [8]: not altered significantly
- IL-10 expression in the lung [8]: not significantly altered
- IL-17A levels in lung homogenates [8]: significantly reduced
- lung TNF-α levels [8]: decreased
- IL-4 levels in lung homogenates ([8]; vs vehicle-treated ova s/c mice): reduced
- EdU cell staining of lung sections (alveolar region) [9]: reduced cell staining
- microsomal stability t1/2 [10]: 9.15 h
- number of BALF CD4+ T cells ([11]; 20 mg/kg p.o. b.i.d. 5 days): significantly reduced
- number of BALF CD4+ T cells ([11]; 50 mg/kg p.o. b.i.d. 5 days): significantly reduced
- BALF F4/80+ cells (macrophages) ([11]; 100 mg/kg p.o. b.i.d. 5 days): reduced their numbers significantly
- BALF Siglec F+ cell population (eosinophils/alveolar macrophages) ([11]; 100 mg/kg p.o. b.i.d. 5 days): reduced their numbers significantly
- number of BALF CD4+ T cells ([11]; 100 mg/kg p.o. b.i.d. 5 days): significantly reduced
- total inflammatory cells (CD45+) in BALF ([11]; 100 mg/kg p.o. b.i.d. 5 days): significant suppression
- time to partial relaxation of muscle constriction ([12]; 25 μM in organ bath): ≤ 15 min
- reversibility of relaxation effect ([12]; ASM washed with buffer and contracted again with substance P): reversible
- pharmaceutically active concentration in tissue ([12]; assuming tracheal concentration is 10% of organ bath concentration): single digit micromolar concentration
- smooth muscle relaxation compared with compound 2 ([12]; comparison with compound 2 data of ref 13): more pronounced smooth muscle relaxation
- concentration giving significant relaxation of pre-contracted smooth muscle ([12]; substance P 1 μM, 60 minute assay, vs vehicle 0.1% DMSO): ≥ 25 µM
- sensorimotor inhibition on rotarod [13]: absence of sensorimotor inhibition
- concentration at which current change saturated ([14]; 600 nM GABA): 100 nM
- maximal potentiation ([14]; 600 nM GABA = 100 %): 512%
- EC50 ([14]; read-out: EC50 of current potentiation, 600 nM GABA): 17 nM

Structure (SMILES): OCc1cc(C(O)CNCCCCCCOCCCCc2ccccc2)ccc1O (stereo not shown) [salmeterol, reference compound]
- effect on AHR (sRaw) ([1]; 1 mg/kg p.o. b.i.d. 5 days): no anti-AHR effect
- effect on AHR (sRaw) ([1]; single oral dose 10 mg/kg acutely before measurement (data not shown)): without any significant effect on AHR
- mucous levels in the airways ([3]; 1 mg/kg b.i.d. 5 days): no effect
- BALF eosinophil population ([11]; 1 mg/kg p.o. b.i.d. 5 days): no significant effect
- BALF macrophage population ([11]; 1 mg/kg p.o. b.i.d. 5 days): no significant effect
- number of BALF CD4+ T cells ([11]; 1 mg/kg p.o. b.i.d. 5 days): reduced
- total inflammatory cells (leukocyte numbers) in BALF ([11]; 1 mg/kg p.o. b.i.d. 5 days): did not significantly change
